In the library only some 4.8% were active in any assay of this set; here they are far more common.
ALR inh: blocks human ALR sulfhydryl oxidase activity; purified ALR, DTT oxidation, H2O2 HRP-luminol luminescence; 290,000 tested, 3.8% active; inhibition, % (no concentration beside the values); AID 485317; P55789;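 active = mean replicate inhibition above about 79%, with every replicate also reaching it, limit read from the data; inconclusive = only one of the two criteria met; inactive = mean below limit and not every replicate reaching it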
Target sequence (P55789 whole entry, looked up): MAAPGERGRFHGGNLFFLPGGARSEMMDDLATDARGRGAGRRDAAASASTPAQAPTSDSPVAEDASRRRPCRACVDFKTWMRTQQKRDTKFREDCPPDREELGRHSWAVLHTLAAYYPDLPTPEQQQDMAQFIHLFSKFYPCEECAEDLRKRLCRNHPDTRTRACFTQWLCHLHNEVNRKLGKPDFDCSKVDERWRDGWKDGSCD
ATG4B inhibitor: inhibitors of human ATG4B cysteine protease; ATG4B cleavage of LC3-PLA2, NBD-HPC fluorescence, 1 h; inhibition, % at 8.33 µM; 340,000 tested, 0.51% active; in the data active = inhibition above about 40%
UCH37 inh: human UCH37 deubiquitinating enzyme inhibition; purified proteasome/UCH37, Ub-AMC cleavage fluorescence; inhibition, % (test concentration not listed); 330,000 tested, 0.33% active; AID 588478;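 active = mean inhibition over replicate wells above about 20%, limit read from the data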;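 note: 0% = compound-free wells with enzyme and 100% = wells lacking proteasome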
Target sequence (Q9Y5K5 whole entry, looked up): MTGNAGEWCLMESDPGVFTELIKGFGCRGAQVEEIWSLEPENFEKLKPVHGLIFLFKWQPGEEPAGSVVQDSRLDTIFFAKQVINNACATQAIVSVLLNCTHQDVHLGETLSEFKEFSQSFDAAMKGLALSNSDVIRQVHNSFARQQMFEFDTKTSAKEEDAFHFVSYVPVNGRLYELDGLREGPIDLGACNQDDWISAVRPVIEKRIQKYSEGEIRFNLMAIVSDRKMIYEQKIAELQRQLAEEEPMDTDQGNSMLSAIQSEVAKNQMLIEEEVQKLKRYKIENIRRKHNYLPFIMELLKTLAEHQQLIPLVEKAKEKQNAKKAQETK
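System: Proteasome-associated human UCH37 deubiquitinase; Input: 0.15 nM proteasome in added enzyme buffer; Also added: Ub-AMC substrate from 1 µM stock; Incubation: 30 min compound-proteasome preincubation then 25 min substrate reaction, room temperature; Detection: fluorescence, ex 355 nm, em 460 nm; Read-out: % inhibition of Ub-AMC cleavage fluorescence; Benchmarks: no-proteasome and no-compound wells.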
Calb FLC: C. albicans growth modulation with fluconazole | C. albicans CaCi-2 (fluconazole-resistant clinical isolate) + fluconazole, Alamar Blue growth, 48 h | growth inhibition, % (test concentration not listed) | 300,000 tested, 0.57% active;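 active = growth inhibition above about 58% in most replicates, limit read from the data, passing the limit was not always enough; inconclusive = exactly half the replicates above a set limit; inactive = most replicates below a set limit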;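 note: all wells also contain fluconazole at 8 µg/ml as a sub-toxic cotreatment; 0% = median of DMSO wells and 100% = median of geldanamycin control wells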
NALP1 yeast inh: inhibitors of NALP1 inflammasome in yeast | AID 2071 | 280,000 tested, 0.61% active | inhibition, % at 10 µM | S. cerevisiae NALP1/ASC/caspase-1 growth, X-gal OD620, 72 h; in the data active = inhibition mostly above about 24%, no sharp cut-off; inactive = mostly below about 32%
NLRP3 yeast inh: NALP3 inhibition in yeast. Yeast reconstituted NLRP3/ASC/caspase-1, beta-gal luminescence, 24 h. inhibition, % at 10 µM. AID 2825. 330,000 tested, 0.39% active;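 active = inhibition of 50% or more; inactive = inhibition below 50%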;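 note: plate controls were induced DMSO wells for no effect and uninduced yeast grown without galactose for full effect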
Starred values were filed as active, the others as inactive; u = inconclusive; x = no result shown.

SMILES | ALR inh | ATG4B inhibitor | UCH37 inh | Calb FLC | NALP1 yeast inh | NLRP3 yeast inh
FC(F)(F)C1=CC(c2ccc(Cl)cc2)=NCCN1 | 99* | 5 | 12 | -3 | 3 | 7
Cc1oc(-c2ccc(Cl)cc2)cc1-c1nn2c(-c3ccco3)nnc2s1 | x | x | x | x | 16 | x
CN1CCC(Oc2ccc(Sc3ccccc3)cc2)CC1 | 0 | 2 | 6 | 34 | 49* | 15
CCc1nnc(NC(=O)CCC(=O)Nc2ccccc2)s1 | 0 | 1 | -3 | -13 | 1 | 6
Cc1ccc(C(=O)NCCc2nnc3ccc(SCC(=O)Nc4ccc(C)cc4C)nn23)cc1 | -6 | -5 | 5 | -9 | 13 | 0
CCc1ccc(-n2c(Cc3ccccc3)n[nH]c2=S)cc1 | 12 | 5 | 3 | -20 | -48 | 13
O=S(=O)(NCC(c1cccnc1)N1CCN(c2ccccc2)CC1)c1cccs1 (stereo not given) | 98* | -12 | -4 | 5 | 19 | 4
Cn1c(C(=O)N2CCCC(Nc3ccc(F)cc3)C2)cc2ccccc21 (stereo not given) | 41 | 8 | 7 | -9 | 15 | 16
COc1cc(/C=N/NC(=O)NC2CCCCC2)cc(OC)c1O | 99* | -1 | x | 6 | -17 | -5
C(=N\N=C\c1ccccc1)/c1ccccc1 | -4 | -4 | x | 9 | 36* | 12
O=C(Nc1ccccc1Cl)c1c(F)c(F)c(F)c(F)c1F | x | 7 | 5 | -22 | x | -11
CCCC(=O)Nc1ccc2c(c1)nc1n2CCOC1 | 0 | -3 | 1 | 6 | 5 | 2
CN1CCN(Cc2c(O)ccc3cc(Br)ccc23)CC1 | 78* | -4 | 2 | -1 | 3 | 25
COC(=O)C[C@H]1c2cc(F)ccc2S(=O)(=O)N1c1ccc(N(C)C)cc1 | 99* | -3 | 0 | -5 | x | 14
O=C(NC1CCCCCC1)c1ccc[nH]c1=S | 92* | 3 | 4 | -7 | -7 | 3
COc1ccc(C(NC(=O)C(C)C)c2ccc3cccnc3c2O)cc1 (stereo not given) | -3 | -3 | 3 | 86* | x | 8
COc1ccc2c(c1OC)C(=O)N(c1cccc(NC(C)=O)c1)C2 | 97* | -6 | 3 | -1 | 4 | 2
O=C(NN=Cc1ccc(-c2cccc([N+](=O)[O-])c2)o1)c1ccccc1O | x | x | 3 | x | x | x
Cc1ccc(NC2CCCN(C(=O)c3c(C)noc3C)C2)cc1C (stereo not given) | 95* | -3 | 1 | 3 | 6 | 8
COc1cc(OC)cc(C(=O)Nc2cc(C)nn2-c2ccccc2)c1 | x | -7 | 6 | -1 | -6 | 10
O=C(NN=Cc1ccc2c(c1)OCO2)c1cc2ccccc2o1 | x | x | 2 | x | x | x
O=C(CNC(=O)c1ccc2c(c1)OCCO2)NN=Cc1ccc([N+](=O)[O-])cc1 | x | x | 4 | x | x | x
CN(C(=O)c1cccc(NC(=O)c2ccco2)c1)c1ccccc1 | x | 4 | 2 | -10 | 8 | 3
CC(=NOCC(=O)NCC(F)(F)F)c1cc2ccccc2o1 | x | x | 3 | x | x | x
CCOc1ccc2nc(SCC(=O)Nc3ccc4c(c3)OCCO4)[nH]c2c1 | -4 | -27 | 1 | 0 | 15 | 0
SMILES | ALR inh | ATG4B inhibitor | UCH37 inh | Calb FLC | NALP1 yeast inh | NLRP3 yeast inh
Cc1cccc(-c2cnn(-c3ccccc3)c2N)c1 | 68 | 13 | 5 | -9 | 28 | 43
CS(=O)(=O)n1nc(-c2ccc(Cl)cc2)nc1N | -4 | -7 | -1 | -7 | 16 | 9
O=C(NN=Cc1ccc2c(c1)OCO2)c1cc(-c2ccccc2)nc2ccccc12 | x | x | -11 | x | x | x
COc1ccc(NC(=O)CSc2nc(O)cc(=O)n2C)cc1 | 99* | 7 | 4 | -9 | 23 | 12
Oc1c(Cl)cc(Cl)cc1C=Nc1ccccc1N1CCCC1 | 98* | x | x | 0 | 38 | -13
CN=c1scc(-c2ccccc2F)n1/N=C(\C)c1cccnc1 | 94* | 16 | x | -2 | 4 | 15
COCc1cc(=O)[nH]c(N=C(N)Nc2ccccc2C)n1 | x | x | 29* | x | x | x
Fc1ccc2c(c1)C(c1ccncc1)=NNC(c1cccnc1)=N2 | 0 | -2 | 2 | 81* | 15 | -6
O=C1CSC(=S)N1/N=C/c1cc(Br)c(O)c(Br)c1 | 34 | 61* | x | 0 | 0 | x
CC(=O)Nc1ccc(OCC(O)CN2CCN(c3cccc(Cl)c3)CC2)cc1 (stereo not given) | 99* | -2 | 3 | -33 | 40 | 14
COc1ccc(NC2CCCN(C(=O)c3ccc(C(C)=O)s3)C2)cc1 (stereo not given) | 92* | 11 | 5 | 4 | -1 | 10
Cc1cc(NCc2ccccn2)ccc1Br | 99* | -4 | 1 | 11 | 13 | 20
CC(=NNS(=O)(=O)c1ccc(C)cc1)c1c[nH]c2ccccc12 | x | x | 1 | x | x | x
Cc1cc(NC(=O)c2ccccc2)c(Cl)cc1N | x | 8 | 3 | 2 | 20 | 28
CC(=O)ON=Cc1c(C)c(C=O)n2ccccc12 | x | x | 6 | x | x | x
C[C@H](NC(=O)c1cc2c(cn1)[nH]c1ccccc12)C(=O)O | 98* | -5 | x | 2 | -23 | 6
CCC(C)[C@H](NC(=O)NCCC1=CCCCC1)C(=O)OC (stereo not given in full) | -18 | 8 | 25* | -1 | -12 | -7
S=C(NCC1CCCO1)N1CCN(c2cccc(Cl)c2)CC1 (stereo not given) | 3 | -3 | 2 | 14 | 39 | 11
COc1ccc(-n2nnc3c(SCC(=O)Nc4ccc5c(c4)OCCO5)ncnc32)cc1 | 99* | x | 1 | x | -3 | 9
CC(CC(=O)Nc1ccc(Cl)cc1Cl)=NNC(=O)c1ccco1 | x | x | 5 | x | x | x
CCOC(=O)N1CCN(c2cc(NCCC(=O)O)c3c4c(onc24)-c2ccccc2C3=O)CC1 | u | 8 | 27* | x | 5 | 5
COc1ccc(C=NN2CCOCC2)cc1Cn1cc([N+](=O)[O-])cn1 | x | x | 2 | x | x | x
CC(CC(=O)Nc1ccccc1C#N)=NNC(=O)c1ccncc1 | x | x | 0 | x | x | x
O=C(CN1CCCCC1)N1CCN(c2ccccc2)CC1 | 37 | 8 | 4 | 4 | 10 | 14
COc1ccc(C(=NO)C(C)(C)NO)cc1 | x | x | 0 | x | x | x
SMILES | ALR inh | ATG4B inhibitor | UCH37 inh | Calb FLC | NALP1 yeast inh | NLRP3 yeast inh
CC1=C([N+](=O)[O-])C(c2ccc(O)c(O)c2)NC(=O)N1 (stereo not given) | 99* | 6 | 7 | x | 6 | -12
O=C(Oc1cc(=O)oc2ccccc12)c1ccccc1 | -17 | -4 | 1 | -5 | 17 | 16
Cc1oc(-c2ccccc2Cl)nc1CSCC(=O)N1CCCC1 | 75 | -1 | 3 | -3 | 27 | 10
COc1cccc(CNc2ccc3[nH]c(=O)[nH]c3c2)c1OCc1ccccc1 | 99* | -8 | 1 | -6 | 8 | 16
COc1cccc(C=NNC(=O)c2ccc(CN3c4cccc5cccc(c45)S3(=O)=O)cc2)c1 | x | x | -94 | x | x | x
COCc1nnc(NC(=O)c2ccc(S(=O)(=O)N3CCCCCC3)cc2)o1 | 4 | 1 | 4 | 80* | -6 | 1
O=C(O)CC(SCC(=O)Nc1ccc(S(=O)(=O)N2CCCC2)cc1)C(=O)O (stereo not given) | 100* | 2 | 0 | -22 | 0 | 13

Source: PubChem BioAssay (several laboratories)
